Experimental data from ChEMBL document CHEMBL2062481 (J Med Chem, 2012).

Legend:
[1] = 1-octanol-phosphate buffer distribution coefficient, log D of the compound at 1 uM after 2 hrs by shake flask method at pH 7.4; format: physicochemical
In short: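 Phosphate buffer (0.1 M, pH 7.4) and 1-octanol were mutually pre-saturated. Analyte at 1 μM in buffer was overlaid with octanol at two volume ratios chosen by lipophilicity class, three wells per ratio. Plates were shaken 2 h at 25 °C and centrifuged, and the aqueous phase was quantified by LC-MS. Results were accepted if the two ratio means agreed within 0.1 unit.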

[2] = AUC (0 to 24 hrs) in C3H/HeN mouse plasma at 1 mg/kg, iv administered as single dose; format: ADME, organism-based; set-up: time < 24 hr, dose 1 mg/kg, route intravenous
In short: (§1)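 Female C3H/HeN mice (19–25 g) received a single tail-vein iv dose in 100 μL PBS. Blood and urine (10 μL) were sampled at 6 and 30 min and at 1, 2, 4, 6 and 8 h. Samples were methanol-precipitated, centrifuged and quantified by LC-MS. n = 4.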

[3] = AUC (0 to 24 hrs) in C3H/HeN mouse urine at 1 mg/kg, iv administered as single dose; format: ADME, organism-based; set-up: time < 24 hr, dose 1 mg/kg, route intravenous; in short: as §1
[4] = AUC (0 to 24 hrs) in C3H/HeN mouse urine at 25 mg/kg, iv administered as single dose; format: ADME, organism-based; set-up: time < 24 hr, dose 25 mg/kg, route intravenous; in short: as §1
[5] = AUC (0 to 24 hrs) in C3H/HeN mouse plasma at 25 mg/kg, iv administered as single dose; format: ADME, organism-based; set-up: time < 24 hr, dose 25 mg/kg, route intravenous; in short: as §1
[6] = AUC (0 to 24 hrs) in C3H/HeN mouse urine at 0.05 mg/kg, iv administered as single dose; format: ADME, organism-based; set-up: time < 24 hr, dose 0.05 mg/kg, route intravenous; in short: as §1
[7] = AUC (0 to 24 hrs) in C3H/HeN mouse plasma at 0.05 mg/kg, iv administered as single dose; format: ADME, organism-based; set-up: time < 24 hr, dose 0.05 mg/kg, route intravenous; in short: as §1
[8] = AUC (0 to 24 hrs) in C3H/HeN mouse plasma at 5 mg/kg, iv administered as single dose; format: ADME, organism-based; set-up: time < 24 hr, dose 5 mg/kg, route intravenous; in short: as §1

Row | SMILES | logD at 2 h, 1 µM [1] | also measured
1 | O=[N+]([O-])c1ccc2c(ccn2-c2ccc(O[C@H]3O[C@H](CO)[C@@H](O)[C@H](O)[C@@H]3O)c(F)c2)c1 | 1.9 | –
2 | OC[C@H]1O[C@H](Oc2ccc(-n3ccc4cc(Cl)cnc43)cc2Cl)[C@@H](O)[C@@H](O)[C@@H]1O | 3.4 | –
3 | CS(=O)(=O)Nc1ccc2c(ccn2-c2ccc(O[C@H]3O[C@H](CO)[C@@H](O)[C@H](O)[C@@H]3O)c(Cl)c2)c1 | 1.8 | –
4 | O=C(O)c1ccc2c(ccn2-c2ccc(O[C@H]3O[C@H](CO)[C@@H](O)[C@H](O)[C@@H]3O)c(Cl)c2)c1 | 1.1 | –
5 | O=[N+]([O-])c1ccc2c(c1)CCN2c1ccc(O[C@H]2O[C@H](CO)[C@@H](O)[C@H](O)[C@@H]2O)cc1 | 1.9 | AUC(0-t) at 24 h [2]: 2200 ng·h/mL; AUC(0-t) at 24 h [3]: 586000 ng·h/mL
6 | O=C(O)c1ccc(-c2ccc(O[C@H]3O[C@H](CO)[C@@H](O)[C@H](O)[C@@H]3O)c(Cl)c2)cc1 | -0.8 | –
7 | COc1ccc2c(ccn2-c2ccc(O[C@H]3O[C@H](CO)[C@@H](O)[C@H](O)[C@@H]3O)c(Cl)c2)c1 | 3 | –
8 | OC[C@H]1O[C@H](Oc2ccc(-c3cnc4[nH]ccc4c3)cc2Cl)[C@@H](O)[C@@H](O)[C@@H]1O | 3.2 | –
9 | OC[C@H]1O[C@H](Oc2ccc(-n3ccc4ccccc43)cc2Cl)[C@@H](O)[C@@H](O)[C@@H]1O | 1.8 | AUC(0-t) at 24 h [4]: 19300 ng·h/mL; AUC(0-t) at 24 h [5]: 8200 ng·h/mL
10 | OC[C@H]1O[C@H](Oc2ccc(-n3ccc4ccccc43)cc2F)[C@@H](O)[C@@H](O)[C@@H]1O | 2.4 | –
11 | OC[C@H]1O[C@H](Oc2ccc(N3CCc4ccccc43)cc2Cl)[C@@H](O)[C@@H](O)[C@@H]1O | 2.8 | –
12 | OC[C@H]1O[C@H](Oc2ccc(N3CCc4ccccc43)cc2)[C@@H](O)[C@@H](O)[C@@H]1O | 2.3 | –
13 | COC(=O)c1ccc2c(ccn2-c2ccc(O[C@H]3O[C@H](CO)[C@@H](O)[C@H](O)[C@@H]3O)c(Cl)c2)c1 | 2.8 | –
14 | O=[N+]([O-])c1ccc2c(c1)CCN2c1ccc(O[C@H]2O[C@H](CO)[C@@H](O)[C@H](O)[C@@H]2O)c(Cl)c1 | 1.9 | AUC(0-t) at 24 h [6]: 33400 ng·h/mL; AUC(0-t) at 24 h [7]: 3500 ng·h/mL
15 | O=[N+]([O-])c1ccc2c(ccn2-c2ccc(O[C@H]3O[C@H](CO)[C@@H](O)[C@H](O)[C@@H]3O)c(Cl)c2)c1 | 1.8 | AUC(0-t) at 24 h [8]: 2300 ng·h/mL
16 | N#Cc1cnc2c(ccn2-c2ccc(O[C@H]3O[C@H](CO)[C@@H](O)[C@H](O)[C@@H]3O)c(Cl)c2)c1 | 1.6 | –
17 | OC[C@H]1O[C@H](Oc2ccc(-n3ccc4c(OCc5ccccc5)cccc43)cc2Cl)[C@@H](O)[C@@H](O)[C@@H]1O | 2.7 | –
18 | Cn1cnc2cc(-c3ccc(O[C@H]4O[C@H](CO)[C@@H](O)[C@H](O)[C@@H]4O)c(Cl)c3)cnc21 | 1.3 | –
